Test results: article PMC8268672 (Bioorganic Chemistry, 2021)
≈ marks a conversion by molar mass, not a printed value. Like-named read-outs stand apart in the source and are kept apart here.

What was measured:
[1] = system: Madin Darby canine kidney (MDCK) cells; details: dog
Para-influenza-3 virus = assay: CPE reduction assay in Vero cells; assay type: cell-based, Parainfluenza-3 virus; details: read-out: Antiviral EC50, Para-influenza-3 virus
Yellow Fever virus = assay: microbe, parasite or virus in culture; assay type: cell-based; details: read-out: Antiviral EC50, Yellow Fever virus
MT4 cells = details: MT4 cell cultures; colorimetric MTT cell viability assay
Adeno virus-2 = assay: CPE reduction assay in HEL cells; assay type: cell-based; details: read-out: Antiviral EC50, Adeno virus-2
Human Coronavirus (229E) = assay: CPE reduction assay in HEL cells; assay type: cell-based; details: read-out: Antiviral EC50, Human Coronavirus (229E)
Reovirus-1 = assay: CPE reduction assay in Vero cells; assay type: cell-based; details: read-out: Antiviral EC50, Reovirus-1
Sindbis virus = assay: CPE reduction assay in Vero cells; assay type: cell-based; details: read-out: Antiviral EC50, Sindbis virus
Coxsackie virus B4 = assay: CPE reduction assay in Vero cells; assay type: cell-based; details: Enterovirus B, read-out: Antiviral EC50, Coxsackie virus B4
Vaccinia virus = assay: microbe, parasite or virus in culture; assay type: cell-based; details: Orthopoxvirus vaccinia, HEL, read-out: Antiviral EC50, Vaccinia virus
Punta Toro virus = assay: CPE reduction assay in Vero cells; assay type: cell-based; details: read-out: Antiviral EC50, Punta Toro virus
[2] = system: Escherichia coli (ATCC 8739); assay: MIC, broth microdilution; assay type: cell-based; details: ATCC8739, read-out: Minimum inhibitory concentration (MIC), EC
Procedure, shortened: (§1)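 Broth microdilution per CLSI in Mueller-Hinton broth, using two-fold serial dilutions of test compound and reference drugs from 512 to 0.25. Bacterial broth cultures were grown 2-6 h to 0.5 McFarland turbidity, then diluted with sterile solution to the final inoculum. MIC is reported in µg/mL.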

[3] = system: Pseudomonas aeruginosa (MCCB 0035); assay: MIC, broth microdilution; assay type: cell-based; details: read-out: Minimum inhibitory concentration (MIC), PA
Procedure, shortened: as §1

[4] = system: Klebsiella aerogenes (NCIM-2098); assay: MIC, broth microdilution; assay type: cell-based; details: NCIM2098, read-out: Minimum inhibitory concentration (MIC), KA
Procedure, shortened: (§2)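 Antibacterial MICs by CLSI broth microdilution in Mueller-Hinton broth. Test compounds and standard drugs are serially diluted two-fold from 512 to 0.25. The bacterial broth culture is grown 2-6 h to a 0.5 McFarland turbidity, then adjusted with sterile solution to the final inoculum.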

[5] = system: Staphylococcus aureus (ATCC 29213); assay: MIC, broth microdilution; assay type: cell-based; details: ATCC29213, read-out: Minimum inhibitory concentration (MIC), SA
Procedure, shortened: as §2

[6] = system: Bacillus cereus (NCIM-2458); assay: MIC, broth microdilution; assay type: cell-based; details: NCIM2458, read-out: Minimum inhibitory concentration (MIC), BC
Procedure, shortened: as §1

[7] = system: Aspergillus niger (NCIM 2191); assay: MIC, broth microdilution; assay type: cell-based; details: NCIM2191, read-out: Minimum inhibitory concentration (MIC), AN
Procedure, shortened: (§3)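 Antifungal MICs by CLSI broth microdilution in Sabouraud liquid medium. Test compounds and standard drugs are serially diluted two-fold from 512 to 0.25. The fungal broth culture is grown 24 h at 35 °C to a 0.5 McFarland turbidity, then adjusted with sterile solution to the final inoculum.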

[8] = system: Candida albicans (NCIM 2087); assay: MIC, broth microdilution; assay type: cell-based; details: NCIM2087, read-out: Minimum inhibitory concentration (MIC), CA
Procedure, shortened: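 CLSI broth microdilution in Sabouraud liquid medium, with test compound two-fold serially diluted from 512 to 0.25. Fungal broth culture grown 24 h at 35 °C to 0.5 McFarland turbidity, then adjusted with sterile solution to a final […] inoculum. MIC expressed in µg/mL.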

[9] = system: Aspergillus fumigatus (NCIM 2081); assay: MIC, broth microdilution; assay type: cell-based; details: NCIM2081, read-out: Minimum inhibitory concentration (MIC), AF
Procedure, shortened: as §3

[10] = system: Cryptococcus neoformans (ATCC 9011); assay: MIC, broth microdilution; assay type: cell-based; details: ATCC9011, read-out: Minimum inhibitory concentration (MIC), CN
Procedure, shortened: as §3

[11] = system: Escherichia coli (ATCC 8739); assay: Agar disk diffusion, inhibition zone; assay type: cell-based; details: 100 µg/8 mm disc, triplicate, mean ± SD
Procedure, shortened: (§4)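 Agar disk diffusion on Mueller-Hinton agar plates seeded with a standard bacterial suspension. Test compound stock in DMSO, diluted with distilled water; 8 mm sterile filter-paper discs soaked in the solution. Ampicillin was the reference. Plates incubated at 35 °C for 24 h, in triplicate. Read-out is the average inhibition-zone diameter (mm) around each disc.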

[12] = system: Pseudomonas aeruginosa (MCCB 0035); assay: Agar disk diffusion, inhibition zone; assay type: cell-based; details: 100 µg/8 mm disc, triplicate, mean ± SD
[13] = system: Salmonella typhimurium (NCIM-2501); assay: Agar disk diffusion, inhibition zone; assay type: cell-based; details: 100 µg/8 mm disc, triplicate, mean ± SD
[14] = system: Klebsiella aerogenes (NCIM-2098); assay: Agar disk diffusion, inhibition zone; assay type: cell-based; details: 100 µg/8 mm disc, triplicate, mean ± SD
[15] = system: Staphylococcus aureus (ATCC 29213); assay: Agar disk diffusion, inhibition zone; assay type: cell-based; details: 100 µg/8 mm disc, triplicate, mean ± SD
Procedure, shortened: as §4

[16] = system: Bacillus cereus (NCIM-2458); assay: Agar disk diffusion, inhibition zone; assay type: cell-based; details: 100 µg/8 mm disc, triplicate, mean ± SD
[17] = system: Lactobacillus casei (NCIM-2651); assay: Agar disk diffusion, inhibition zone; assay type: cell-based; details: 100 µg/8 mm disc, triplicate, mean ± SD
[18] = system: Streptococcus pneumonia (ATCC 49619); assay: Agar disk diffusion, inhibition zone; assay type: cell-based; details: 100 µg/8 mm disc, triplicate, mean ± SD
[19] = system: Aspergillus niger (NCIM 2191); assay: Agar disk diffusion, inhibition zone; assay type: cell-based; details: 100 µg/8 mm disc, triplicate, mean ± SD
Procedure, shortened: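 For the fungal strain, discs soaked in test compound solution (DMSO stock diluted with distilled water) sat on seeded Mueller-Hinton agar. Clotrimazole was the reference. Incubation ran 48 h at 35 °C, in triplicate. Zone of growth inhibition recorded in mm as the mean diameter around each disc.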

[20] = system: Candida albicans (NCIM 2087); assay: Agar disk diffusion, inhibition zone; assay type: cell-based; details: 100 µg/8 mm disc, triplicate, mean ± SD
[21] = system: Aspergillus fumigatus (NCIM 2081); assay: Agar disk diffusion, inhibition zone; assay type: cell-based; details: 100 µg/8 mm disc, triplicate, mean ± SD
[22] = system: Cryptococcus neoformans (ATCC 9011); assay: Agar disk diffusion, inhibition zone; assay type: cell-based; details: 100 µg/8 mm disc, triplicate, mean ± SD
[23] = Vero cell cultures, microscopically detectable alteration of normal cell morphology

## CC(=O)N[C@H]1[C@H]([C@H](O)[C@H](O)CO)OC(C(=O)O)=C[C@@H]1N=C(N)N [Zanamivir, reference compound]
[1]
  Cytotoxicity, Minimum cytotoxic conc.: >100 µM

## dextran sulfate [DS-10.000, reference compound]
Para-influenza-3 virus
  EC50: > 100 µM
Yellow Fever virus
  EC50: 0.8 µM
Vero cells
  Minimum cytotoxic conc.: >100 µM

## Nc1ccn([C@@H]2CS[C@H](CO)O2)c(=O)n1 [Lamivudine, reference compound]
MT4 cells
  Minimum cytotoxic conc.: >20 µM

## Cc1ccnc2c1NC(=O)c1cccnc1N2C1CC1 [Nevirapine, reference compound]
MT4 cells
  Minimum cytotoxic conc.: >4 µM

## Nc1ccn([C@H]2CC[C@@H](CO)O2)c(=O)n1 [Zalcitabine, reference compound]
Adeno virus-2
  EC50: 50 µM

## NC(=O)c1ncn([C@@H]2O[C@H](CO)[C@@H](O)[C@H]2O)n1 [Ribavirin, reference compound]
Human Coronavirus (229E)
  EC50: > 250 µM
Para-influenza-3 virus; Vero
  EC50: 112 µM
Reovirus-1
  EC50: > 250 µM
Sindbis virus
  EC50: > 250 µM
Coxsackie virus B4
  EC50: > 250 µM
Yellow Fever virus; Yellow fever virus, Vero
  EC50: > 250 µM
Vero cells; [23]
  Minimum cytotoxic conc.: >250 µM
[1]
  Cytotoxicity, Minimum cytotoxic conc.: ≥100 µM

## Nc1nc2c(ncn2COCCO)c(=O)[nH]1 [Acyclovir, reference compound]
Vaccinia virus
  EC50: > 250 µM

## Nc1nc(O)c2ncn(COC(CO)CO)c2n1 [Ganciclovir, reference compound]
Vaccinia virus
  EC50: > 100 µM

## O=c1[nH]cnc2c1ncn2[C@H]1CC[C@@H](CO)O1 [Didanosine, reference compound]
MT4 cells
  Minimum cytotoxic conc.: >50 µM

## CC(N)C12CC3CC(CC(C3)C1)C2 (centres unmarked) [Rimantadine, reference compound]
[1]
  Cytotoxicity, Minimum cytotoxic conc.: >200 µM

## NC12CC3CC(CC(C3)C1)C2 [Amantadine, reference compound]
[1]
  Cytotoxicity, Minimum cytotoxic conc.: >100 µM

## Cc1cn([C@H]2C[C@H](F)[C@@H](CO)O2)c(=O)[nH]c1=O [Alovudine, reference compound]
Adeno virus-2
  EC50: 1.4 µM

## COc1c(C)c2c(c(O)c1C/C=C(\C)CCC(=O)O)C(=O)OC2 [Mycophenolic acid, mycophenolic acid, reference compound]
Para-influenza-3 virus; Vero
  EC50: 0.4 µM
Reovirus-1
  EC50: 0.4 µM
Sindbis virus
  EC50: 11.7 µM
Coxsackie virus B4
  EC50: > 100 µM
Punta Toro virus
  EC50: 1.4 µM
Yellow Fever virus; Yellow fever virus, Vero
  EC50: 0.8 µM
Vero cells; [23]
  Minimum cytotoxic conc.: >100 µM

## Cc1ccc(S(=O)(=O)N2C(=O)CSC2c2cccc(O)c2)cc1 (centres unmarked) [5l, 2-(3-Hydroxyphenyl)-3-[(4-methylphenyl)sulfonyl]-1,3-thiazolidin-4-one]
[2]
  MIC: 16 µg/mL (≈ 45.8 µM)
[3]
  MIC: 32 µg/mL (≈ 91.6 µM)
[4]
  MIC: 16 µg/mL (≈ 45.8 µM)
[5]
  MIC: 64 µg/mL (≈ 183 µM)
[6]
  MIC: 128 µg/mL (≈ 366 µM)
[7]
  MIC: 64 µg/mL (≈ 183 µM)
[8]
  MIC: 16 µg/mL (≈ 45.8 µM)
[9]
  MIC: 64 µg/mL (≈ 183 µM)
[10]
  MIC: 128 µg/mL (≈ 366 µM)
[11]
  Diameter of growth inhibition zone, EC: 17.8 ± 1.1 mm
[12]
  Diameter of growth inhibition zone, PA: 16 ± 1.5 mm
[13]
  Diameter of growth inhibition zone, ST: 10 ± 0.3 mm
[14]
  Diameter of growth inhibition zone, KA: 14 ± 0.4 mm
[15]
  Diameter of growth inhibition zone, SA: 14 ± 1.2 mm
[16]
  Diameter of growth inhibition zone, BC: 08 ± 0.5 mm
[17]
  Diameter of growth inhibition zone, LC: 12 ± 1.6 mm
[18]
  Diameter of growth inhibition zone, SP: 10 ± 0.5 mm
[19]
  Diameter of growth inhibition zone, AN: 14 ± 1.5 mm
[20]
  Diameter of growth inhibition zone, CA: 17 ± 0.5 mm
[21]
  Diameter of growth inhibition zone, AF: 12 ± 2.3 mm
[22]
  Diameter of growth inhibition zone, CN: 12 ± 1.4 mm

## Cc1cn([C@H]2C[C@H](N=[N+]=[N-])[C@@H](CO)O2)c(=O)[nH]c1=O [Azidothymidine, reference compound]
MT4 cells
  Minimum cytotoxic conc.: >2 µM

## Cc1ccc(S(=O)(=O)N2C(=O)CSC2c2cccc(C)c2)cc1 (centres unmarked) [5s, 2-(3-Methylphenyl)-3-[(4-methylphenyl)sulfonyl]-1,3-thiazolidin-4-one]
[2]
  MIC: 16 µg/mL (≈ 46 µM)
[3]
  MIC: 64 µg/mL (≈ 184 µM)
[4]
  MIC: 128 µg/mL (≈ 368 µM)
[5]
  MIC: 128 µg/mL (≈ 368 µM)
[6]
  MIC: 64 µg/mL (≈ 184 µM)
[7]
  MIC: 128 µg/mL (≈ 368 µM)
[8]
  MIC: 64 µg/mL (≈ 184 µM)
[9]
  MIC: 64 µg/mL (≈ 184 µM)
[10]
  MIC: 128 µg/mL (≈ 368 µM)
[11]
  Diameter of growth inhibition zone, EC: 17 ± 1.5 mm
[12]
  Diameter of growth inhibition zone, PA: 15 ± 0.32 mm
[13]
  Diameter of growth inhibition zone, ST: 10 ± 0.4 mm
[14]
  Diameter of growth inhibition zone, KA: 08 ± 1.3 mm
[15]
  Diameter of growth inhibition zone, SA: 13 ± 1.5 mm
[16]
  Diameter of growth inhibition zone, BC: 10 ± 0.2 mm
[17]
  Diameter of growth inhibition zone, LC: 10 ± 0.6 mm
[18]
  Diameter of growth inhibition zone, SP: 08 ± 0.4 mm
[19]
  Diameter of growth inhibition zone, AN: 9.6 ± 0.63 mm
[20]
  Diameter of growth inhibition zone, CA: 10 ± 1.1 mm
[21]
  Diameter of growth inhibition zone, AF: 9.2 ± 1.5 mm
[22]
  Diameter of growth inhibition zone, CN: 9 ± 0.5 mm
